Screening data as filed in PubChem.
The list is not random: actives were taken first. Their share in the collection is about 2.1%.
PAX8 reporter = lowers PAX8-driven luciferase in RMG-I cells; RMG-I TPO-luciferase reporter, SteadyGlo, 24 h; inhibition, % at 12.6 µM; 360,000 compounds, 1.2% hits; AID 652154;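 active = mean replicate inhibition at least 60% with every replicate also reaching 60%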;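 also: luciferase light reporting Pax8 driven TPO promoter activity; plate controls were median of neutral control wells for no effect and mitoxantrone controls for full effect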
Shn3 3UTR inh = inhibitors of Schnurri-3 3'UTR reporter in osteoblasts | Clone20 osteoblast Shn3 3'UTR firefly luciferase, 24 h | inhibition, % at 12.5 µM | 360,000 compounds, 0.52% hits;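 active = mean inhibition of at least 75% with every replicate also reaching 75%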;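 also: 0% = median of neutral control wells and 100% = pilot-screen positive control compound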
FN deposit inh = fibronectin deposition inhibition | 350,000 compounds, 0.086% hits | inhibition, % at 12.6 µM | AH1F fibroblasts, Alexa488-fibronectin deposition fluorescence, overnight;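 active = mean inhibition across replicates of 30% or more, regardless of how many single replicates reach that level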;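 also: positive control wells lacked labelled fibronectin entirely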
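Material – AH1F fibroblast monolayer, labelled fibronectin deposition · Reagent – labelled fibronectin 24 nM · Timing – 1 h adhesion, overnight exposure · Measured by – fluorescence at 485 nm excitation, 525 nm emission · Read-out – inhibition of fibronectin deposition signal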
EWS-Fli inh = inhibitors of EWS/Fli oncoprotein transcriptional activity; A673 NR0B1-luciferase reporter, viability-normalised; inhibition, % at 12.6 µM; 350,000 compounds, 0.67% hits; AID 651661;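 active = mean inhibition of at least 50% after viability correction, with every replicate also passing that limit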;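 also: firefly luciferase signal divided by Alamar Blue viability fluorescence both relative to DMSO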
aSyn 5UTR inh = MLPCN primary screen, SNCA 5' untranslated region | alpha-synuclein 5'UTR reporter, inhibitor activity | inhibition, % (tested at 7.5 µM) | 300,000 compounds, 0.82% hits; in the data active = inhibition above about 60%;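 also: H4 neuroglioblastoma cells stably carrying SNCA 5'UTR luciferase fusion; 0% = DMSO wells and 100% = positive control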
EBV LMP1 NFkB = inhibitors of Epstein-Barr LMP1-induced NF-kappaB reporter; LMP1-induced NF-kappaB luciferase reporter cells, luminescence; inhibition, % at 12.5 µM; 350,000 compounds, 0.69% hits; in the data active = inhibition above about 41%;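 also: 0% = neutral control wells and 100% = reference inhibitor control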
Starred values were filed as active, the others as inactive; u = inconclusive; x = no result shown.

SMILES	PAX8 reporter	Shn3 3UTR inh	FN deposit inh	EWS-Fli inh	aSyn 5UTR inh	EBV LMP1 NFkB
Cc1noc(C)c1NC(=O)Nc1ccc2c(c1)C(=O)N([C@@H](C)CO)C[C@H](C)[C@@H](CN(C)C(=O)Nc1ccccc1)OCCCC[C@H](C)O2	-18	x	5	-9	x	x
Cc1cc(NC(=O)CSc2nc(-c3cccs3)cc(C(F)(F)F)n2)no1	x	31	x	x	55	20
O=C(O)C(=Cc1cccc([N+](=O)[O-])c1)c1ccccc1	9	-14	x	-1	x	-4
CC1(C)N=C(N)N=C(N)N1c1ccccc1	x	3	x	x	99*	0
CN(C)CCCNC(=O)[C@H]1[C@H](CO)[C@H]2Cn3c(ccc(-c4cccc(F)c4)c3=O)[C@@H]1N2	-16	x	x	-1	x	x
COc1ccc(-c2ccc3c(c2)S(=O)(=O)c2cccc(C(=O)NCc4cccc(OC(F)(F)F)c4)c2C3=O)cc1OC	x	46	x	x	x	-2
COc1ccccc1S(=O)(=O)N(C)C[C@H]1OCc2ccccc2-c2c(n(C)c3ccccc23)C(=O)N([C@H](C)CO)C[C@@H]1C	62*	x	-2	19	x	x
CCCCCCCCN1C(=O)[C@@H](CC(=O)N2CCN(C(=O)c3ccco3)CC2)C[C@@]2(C(=O)OC)C1=C[C@H](C(C)(C)C)O[C@@H]2C	84*	x	-8	24	x	x
Oc1c(N=NC(=S)Nc2ccccc2F)c2ccccc2n1Cc1ccccc1Cl	23	28	-2	44	87*	u
O=C1CNC[C@@H]2[C@@H](c3ccc(C4=CCCC4)cc3)[C@H](CO)N12	x	x	-10	-4	x	x
N#C[C@H]1[C@H](c2ccccc2C2=CCCCC2)[C@@H](CO)N1S(=O)(=O)c1ccccc1	-23	x	67*	4	x	x
C[C@@H]1CCCCO[C@@H](CN(C)Cc2ccc(Cl)c(Cl)c2)[C@H](C)CN([C@@H](C)CO)C(=O)c2cc(NS(=O)(=O)c3ccc(Cl)cc3)ccc2O1	104*	x	0	9	x	x
COCC(=O)Nc1ccc2c(c1)C(=O)N(C)[C@@H]1CC[C@H](CC(=O)NCc3ccccc3F)O[C@H]1CO2	-20	x	-9	7	x	x
C[C@@H]1CN([C@H](C)CO)C(=O)c2c(c3ccccc3n2C)-c2ccccc2CO[C@H]1CN(C)Cc1ccc(Oc2ccccc2)cc1	85*	3	-6	6	x	7
C[C@@H](NC(=O)C[C@@H]1C[C@H]2c3cc(NC(=O)C4CCOCC4)ccc3O[C@H]2[C@H](CO)O1)c1ccccc1	-17	x	x	1	x	x
Cc1ccc(O)c(N=NC2=C(O)CC(C)(C)CC2=O)c1	-14	62	0	-13	65*	0
Cc1cccc(C)c1NC(=S)N=Nc1c(O)n(C)c2ccc(S(=O)(=O)N3CCOCC3)cc12	1	36	-23	x	71*	0
C[N+](C)(C)C[C@H](O)CC(=O)O	20	0	-4	-2	32	-5
Cc1nnc(N/N=C/c2cccc(C(F)(F)F)c2)n1N	108*	-24	0	-2	-14	14
CCCn1c(NC(=O)c2cccc(S(=O)(=O)N3CCCC3)c2)nc2ccccc21	74*	71	14	x	53	19
COc1ccc(CNC(=O)c2cc3c(C)nc4ccccc4c3o2)c(OC)c1	x	90*	x	x	-5	x
CCCC[C@@H]1CNCCN1CCc1cc(C(F)(F)F)cc(C(F)(F)F)c1	-8	1	0	13	3	-2
O=C(CCc1nnc(Cc2ccc(-c3ccccc3)cc2)o1)NCCc1ccccn1	-13	-7	12	-1	12	2
O=C(Nc1ccccc1)N1CCCCN2[C@H](CO)[C@H](c3ccc(-c4ccccc4F)cc3)[C@H]2C1	-6	x	5	19	x	x
O=C(Cn1cc(C(=O)c2ccco2)c2ccccc21)Nc1ccccc1F	-3	89*	1	0	-20	15
SMILES	PAX8 reporter	Shn3 3UTR inh	FN deposit inh	EWS-Fli inh	aSyn 5UTR inh	EBV LMP1 NFkB
COC(=O)c1ccc2nc(NC(=O)CSCC(=O)OCC(=O)c3ccccc3)sc2c1	-7	-8	6	-18	-73	-20
C[C@H]1CN([C@@H](C)CO)C(=O)Cc2cc(NC(=O)Cc3ccccc3)ccc2O[C@H]1CN(C)Cc1ccc(-c2ccccc2)cc1	-3	x	x	21	x	x
Cc1ccc(-c2ccc(=O)n(CCC(=O)N3CCN(Cc4ccccc4)CC3)n2)cc1	14	-28	-9	3	17	11
CC(CCc1ccccc1)NC(=O)c1ccccc1 (stereo unspecified)	x	10	x	x	14	-5
CCc1ccc2c(c1)C(=O)C(=O)N2CCS(=O)(=O)c1ccccc1	-15	-6	0	x	-24	-5
COc1ccc(C(NC(=O)c2c(F)c(F)c(F)c(F)c2F)c2ccccc2)cc1 (stereo unspecified)	-3	41	5	62*	21	5
O=C(Nc1ccccc1F)N1C[C@@H]2[C@H](c3ccccc31)[C@H](CO)N2C(=O)C1CC1	-60	x	30*	-42	x	x
CC(C)(C)c1ccc(C(=O)NCCCN2CCN(CCCNC(=O)c3ccc(C(C)(C)C)cc3)CC2)cc1	70*	83	9	x	-10	-4
C[C@H]1CN([C@@H](C)CO)C(=O)Cc2cc(NC(=O)NC3CCCCC3)ccc2O[C@H]1CN(C)Cc1ccc(-c2ccccc2)cc1	103*	x	x	10	x	x
Cc1ccc(N2C(=O)c3cccc4c([N+](=O)[O-])ccc(c34)C2=O)c2cccnc12	15	92*	-3	17	u	38
C=C(C(=O)c1ccccc1)C(C)CC(=O)c1ccccc1 (stereo unspecified)	62*	6	-2	x	-32	-7
CCCCCc1cc(=O)oc2c(C(CCN3CCCCC3)c3ccc(OC)cc3)c(OC)cc(OC)c12 (stereo unspecified)	66*	31	1	8	31	-4
CSc1ncc(Cl)c(C(=O)Nc2nnc(SC)s2)n1	x	5	x	x	-1	2
Nc1cc(=O)[nH]c(SCCSc2ccccc2F)n1	-2	3	1	-2	67*	3
O=C1Nc2ccc(Br)cc2/C1=C/C(=O)c1ccc2c(c1)OCO2	25	97*	13	u	10	3
COc1ccccc1OCc1ccc(C(=O)NN)cc1	x	7	x	x	4	9
C=CCSc1nc2c(cnn2-c2ccccc2)c(=O)n1N	-56	-128	3	-84	74*	x
C[C@@H]1CCCCO[C@H](CN(C)Cc2ccncc2)[C@H](C)CN([C@@H](C)CO)C(=O)c2cc(NC(=O)c3ccccc3)ccc2O1	70*	x	9	58*	x	x
CO[C@@H]1CN(C)C(=O)c2cc(NC(=O)C3CC3)ccc2OC[C@H](C)N(C(=O)Cc2ccccn2)C[C@@H]1C	5	x	-6	0	x	x
Cc1ccc(-n2ncc3c(=O)n(CC(=O)N4CCN(c5ccccc5)CC4)cnc32)cc1	5	7	-4	0	-1	-2
c1ccc(-c2nnc(-c3ccccn3)s2)nc1	1	-2	1	49	78*	47*
